Each block holds one compound with its values, some of them ahead of it.
What was measured:
[1] = system: BTK; settings: cited from earlier work
[2] = system: healthy participants; test: Safety assessment; assay type: in vivo, human; settings: for Dizziness / Dysmenorrhoea / Headache / Myalgia / Nausea / Oral herpes / Rash / Tension headache / Throat irritation / Upper respiratory tract infection: all branebrutinib doses
[3] = target: Bruton's tyrosine kinase (BTK) (Homo sapiens, UniProt Q06187); test: BTK occupancy in blood by immunocapture LC–MS/MS; assay type: in vivo; settings: for Time at which BTK occupancy reached steady state: MAD
Sequence of Bruton's tyrosine kinase (BTK) (Q06187 whole entry, the tested form may be a part): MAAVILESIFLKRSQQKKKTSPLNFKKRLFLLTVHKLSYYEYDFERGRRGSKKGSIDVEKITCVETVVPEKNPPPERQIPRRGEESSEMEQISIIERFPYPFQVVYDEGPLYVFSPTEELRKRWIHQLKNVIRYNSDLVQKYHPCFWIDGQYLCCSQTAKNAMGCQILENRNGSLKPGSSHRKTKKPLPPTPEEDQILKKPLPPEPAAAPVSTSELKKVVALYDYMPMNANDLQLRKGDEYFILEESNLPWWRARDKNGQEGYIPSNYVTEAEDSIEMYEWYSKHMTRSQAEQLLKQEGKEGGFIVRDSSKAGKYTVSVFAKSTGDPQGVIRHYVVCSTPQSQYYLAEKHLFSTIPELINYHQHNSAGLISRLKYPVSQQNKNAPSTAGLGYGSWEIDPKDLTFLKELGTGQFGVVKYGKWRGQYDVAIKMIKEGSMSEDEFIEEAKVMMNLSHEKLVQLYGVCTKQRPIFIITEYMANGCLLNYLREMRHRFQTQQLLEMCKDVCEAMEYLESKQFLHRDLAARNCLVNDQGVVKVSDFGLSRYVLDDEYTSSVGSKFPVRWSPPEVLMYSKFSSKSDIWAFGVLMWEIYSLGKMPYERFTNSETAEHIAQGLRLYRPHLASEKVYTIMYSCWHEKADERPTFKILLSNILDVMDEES
How it was run: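 Healthy volunteers in SAD and MAD parts (MAD doses 0.3–10 mg). Whole blood in ACD-A was lysed at once in buffer with protease inhibitor and a Cys481-reactive quencher, shaken 1 h at room temperature, and stored ≤−70°C. Anti-BTK bead immunocapture, on-bead trypsin digest, and LC–MS/MS of drug- or quencher-bound Cys481 peptide (residues 467–487). Occupancy = DB/(DB+QB)×100, and total BTK was also derived.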

[4] = system: EGFR kinases; settings: cited from earlier work
[5] = Plasma pharmacokinetics by validated LC–MS/MS; assay type: in vivo, human; settings: for AUC(0-inf) / Cmax / half-life / Tmax / Vd/F: human, plasma; for AUC(0-inf): GM AUCinf; for Cmax: GM Cmax; for Tmax: Median Tmax
[6] = system: serum immunoglobulin levels; test: Serum immunoglobulins; assay type: in vivo, human; settings: both parts (SAD and MAD)
How it was run: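 Healthy adults aged 18–55 y, randomised 3:1 to test compound or placebo, double-blind. Single-ascending-dose part: one oral dose of 0.3, 1, 3, 10 or 30 mg (n = 6 each; placebo n = 10). Multiple-ascending-dose part: oral dosing daily for 14 days at 0.3–10 mg. Serum immunoglobulins measured in both parts and summarised descriptively.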

[7] = system: murine models of collagen‐ and collagen antibody–induced arthritis; settings: administered orally once daily (QD); both arthritis models; cited from earlier work
[8] = preclinical studies; cited from earlier work
[9] = system: peripheral blood B‐cell populations; test: Peripheral blood B-cell subsets; assay type: in vivo, human; settings: MAD part
How it was run: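 Double-blind, placebo-controlled multiple-ascending-dose part in healthy adults aged 18–55 y (BMI 18–32 kg m−2), randomised 3:1 to test compound or placebo. Oral dosing once daily for 14 days at 0.3, 1, 3 or 10 mg, with 14 days of post-dosing follow-up. Peripheral blood B-cell subsets measured and summarised with descriptive statistics.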

[10] = oral, 0.3 mg, JMAD part (day 14), 0.3 mg QD, n = 6
[11] = oral, 0.3 mg, MAD part (day 14), 0.3 mg QD, n = 6
[12] = oral, 1 mg, MAD part (day 14), 1 mg QD, n = 6
[13] = oral, 1 mg, SAD part (day 1), 1 mg, n = 6
[14] = oral, 3 mg, JMAD part (day 14), 3 mg QD, n = 6
[15] = oral, 3 mg, MAD part (day 14), 3 mg QD, n = 6
[16] = oral, 3 mg, SAD part (day 1), 3 mg, n = 6
[17] = oral, 10 mg, JMAD part (day 14), 10 mg QD, n = 6
[18] = oral, 10 mg, MAD part (day 14), 10 mg QD, n = 5
[19] = oral, 10 mg, SAD part (day 1), 10 mg, n = 6
[20] = oral, 30 mg, SAD part (day 1), 30 mg, n = 6

Time at which BTK occupancy reached steady state ([3]; 0.3‐mg dose group): 14 days | Time at which BTK occupancy reached steady state ([3]; 10‐mg dose group): 1 days | Doses projected to be efficacious (BTK occupancy >90% at steady state) ([3]; at steady state, QD): ≥ 1 mg | GM CLT/F (apparent total body clearance) ([5]; JMAD part (day 14), 0.3 mg QD, n = 5): 94.0 (n = 5) L/hr | GM CLT/F (apparent total body clearance) ([5]; JMAD part (day 14), 3 mg QD, n = 6): 109 (n = 6) L/hr | GM CLT/F (apparent total body clearance) ([5]; JMAD part (day 14), 10 mg QD, n = 6): 72.2 (n = 6) L/hr | GM CLT/F (apparent total body clearance) ([5]; MAD part (day 14), 0.3 mg QD, n = 5): 81.3 (n = 5) L/hr | GM CLT/F (apparent total body clearance) ([5]; MAD part (day 14), 1 mg QD, n = 6): 95.5 (n = 6) L/hr | GM CLT/F (apparent total body clearance) ([5]; MAD part (day 14), 3 mg QD, n = 6): 98.1 (n = 6) L/hr | GM CLT/F (apparent total body clearance) ([5]; MAD part (day 14), 10 mg QD, n = 5): 99.5 (n = 5) L/hr | Accumulation following administration of multiple doses ([5]; MAD, QD 14 days): No accumulation | GM CLT/F (apparent total body clearance) ([5]; SAD part (day 1), 0.3 mg single oral dose, n = 6): 126 L/h | GM CLT/F (apparent total body clearance) ([5]; SAD part (day 1), 1 mg, n = 6): 124 L/h | GM CLT/F (apparent total body clearance) ([5]; SAD part (day 1), 3 mg, n = 6): 122 L/h | GM CLT/F (apparent total body clearance) ([5]; SAD part (day 1), 10 mg, n = 6): 99.6 L/h | GM CLT/F (apparent total body clearance) ([5]; SAD part (day 1), 30 mg, n = 6): 106 L/h | Time to drop to undetectable plasma levels ([5]; after single or multiple doses): ≤ 24 h | AUC(0-inf) ([5]; oral, 0.3 mg, JMAD part (day 14), 0.3 mg QD, n = 5): 3.2 ng·h/mL | AUC(0-inf) ([5]; oral, 0.3 mg, MAD part (day 14), 0.3 mg QD, n = 5): 3.7 ng·h/mL | Cmax [5, 10]: 2 ng/mL | Cmax [5, 11]: 2.2 ng/mL | half-life ([5]; oral, 0.3 mg, Mean t1/2, JMAD part (day 14), 0.3 mg QD, n = 5): 54.6 min | half-life ([5]; oral, 0.3 mg, Mean t1/2, MAD part (day 14), 0.3 mg QD, n = 5): 78 min | Tmax [5, 10]: 30 min | Tmax [5, 11]: 60 min | Vd/F ([5]; oral, 1 mg): 255 L | AUC(0-inf) [5, 12]: 10.5 ng·h/mL | AUC(0-inf) [5, 13]: 8.1 ng·h/mL | Cmax [5, 12]: 5.9 ng/mL | Cmax [5, 13]: 4.6 ng/mL | half-life ([5]; oral, 1 mg, Mean t1/2, MAD part (day 14), 1 mg QD, n = 6): 99.6 min | half-life ([5]; oral, 1 mg, Mean t1/2, SAD part (day 1), 1 mg, n = 6): 95.4 min | Tmax [5, 12]: 30 min | Tmax [5, 13]: 30 min | Vd/F ([5]; oral, 3 mg): 304 L | AUC(0-inf) [5, 14]: 27.4 ng·h/mL | AUC(0-inf) [5, 15]: 30.6 ng·h/mL | AUC(0-inf) [5, 16]: 24.5 ng·h/mL | Cmax [5, 14]: 16.3 ng/mL | Cmax [5, 15]: 17.8 ng/mL | Cmax [5, 16]: 14.2 ng/mL | half-life ([5]; oral, 3 mg, Mean t1/2, JMAD part (day 14), 3 mg QD, n = 6): 90.6 min | half-life ([5]; oral, 3 mg, Mean t1/2, MAD part (day 14), 3 mg QD, n = 6): 98.4 min | half-life ([5]; oral, 3 mg, Mean t1/2, SAD part (day 1), 3 mg, n = 6): 104 min | Tmax [5, 14]: 30 min | Tmax [5, 15]: 30 min | Tmax [5, 16]: 48 min | Vd/F ([5]; oral, 10 mg): 221 L | AUC(0-inf) [5, 17]: 139 ng·h/mL | AUC(0-inf) [5, 18]: 101 ng·h/mL | AUC(0-inf) [5, 19]: 100 ng·h/mL | Cmax [5, 17]: 97.2 ng/mL | Cmax [5, 18]: 60.5 ng/mL | Cmax [5, 19]: 66.6 ng/mL | half-life ([5]; oral, 10 mg, Mean t1/2, JMAD part (day 14), 10 mg QD, n = 6): 102 min | half-life ([5]; oral, 10 mg, Mean t1/2, MAD part (day 14), 10 mg QD, n = 5): 104 min | half-life ([5]; oral, 10 mg, Mean t1/2, SAD part (day 1), 10 mg, n = 6): 93.6 min | Tmax [5, 17]: 30 min | Tmax [5, 18]: 30 min | Tmax [5, 19]: 30 min | Vd/F ([5]; oral, 30 mg): 245 L | AUC(0-inf) [5, 20]: 282 ng·h/mL | Cmax [5, 20]: 179 ng/mL | half-life ([5]; oral, 30 mg, Mean t1/2, SAD part (day 1), 30 mg, n = 6): 97.8 min | Tmax [5, 20]: 30 min | Vd/F ([5]; po, 0.3 mg): 216 L | Trough observed concentrations ([5]; multiple doses, LLOQ 0.100 ng mL^−1): below the LLOQ | Systemic exposure vs dose ([5]; single or multiple doses): dose‐proportional
SMILES: CC#CC(=O)N[C@H]1CCCN(c2c(F)cc(C(N)=O)c3[nH]c(C)c(C)c23)C1 [Branebrutinib]
Selectivity for BTK over 4 related Tec family kinases [1]: < 5000 fold | Selectivity for BTK over 240 other kinases [1]: > 5000 fold | Dizziness ([2]; JMAD part, n = 18): 0 (0.0) n (%) | Dysmenorrhoea ([2]; JMAD part, n = 18): 2 (11.1) n (%) | Headache ([2]; JMAD part, n = 18): 1 (5.6) n (%) | Myalgia ([2]; JMAD part, n = 18): 0 (0.0) n (%) | Nausea ([2]; JMAD part, n = 18): 0 (0.0) n (%) | Oral herpes ([2]; JMAD part, n = 18): 0 (0.0) n (%) | Rash ([2]; JMAD part, n = 18): 0 (0.0) n (%) | Tension headache ([2]; JMAD part, n = 18): 0 (0.0) n (%) | Throat irritation ([2]; JMAD part, n = 18): 0 (0.0) n (%) | Upper respiratory tract infection ([2]; JMAD part, n = 18): 0 (0.0) n (%) | Serious AE (psychosis) leading to study discontinuation, number ([2]; MAD part, 10‐mg cohort, Day 10, considered not related to study drug): 1 | Any AE ([2]; MAD part, QD 14 days, all branebrutinib doses 0.3-10 mg, n = 24): 17 (70.8) n (%) | Dizziness ([2]; MAD part, n = 24): 0 (0.0) n (%) | Dysmenorrhoea ([2]; MAD part, n = 24): 0 (0.0) n (%) | Headache ([2]; MAD part, n = 24): 8 (33.3) n (%) | Myalgia ([2]; MAD part, n = 24): 0 (0.0) n (%) | Nausea ([2]; MAD part, n = 24): 2 (8.3) n (%) | Oral herpes ([2]; MAD part, n = 24): 3 (12.5) n (%) | Rash ([2]; MAD part, n = 24): 0 (0.0) n (%) | Tension headache ([2]; MAD part, n = 24): 2 (8.3) n (%) | Throat irritation ([2]; MAD part, n = 24): 0 (0.0) n (%) | Upper respiratory tract infection ([2]; MAD part, n = 24): 4 (16.7) n (%) | Dizziness ([2]; SAD part, n = 30): 3 (10.0) n (%) | Dysmenorrhoea ([2]; SAD part, n = 30): 2 (6.7) n (%) | Headache ([2]; SAD part, n = 30): 4 (13.3) n (%) | Myalgia ([2]; SAD part, n = 30): 2 (6.7) n (%) | Nausea ([2]; SAD part, n = 30): 2 (6.7) n (%) | Oral herpes ([2]; SAD part, n = 30): 1 (3.3) n (%) | Rash ([2]; SAD part, n = 30): 2 (6.7) n (%) | Tension headache ([2]; SAD part, n = 30): 0 (0.0) n (%) | Throat irritation ([2]; SAD part, n = 30): 2 (6.7) n (%) | Upper respiratory tract infection ([2]; SAD part, n = 30): 3 (10.0) n (%) | Any AE ([2]; SAD part, single dose, all branebrutinib doses 0.3-30 mg, n = 30): 18 (60.0) n (%) | Dose‐related trend in AEs ([2]; across both parts of the trial): no dose‐related trend | Tolerability ([2]; single or multiple doses in healthy participants): well tolerated | Activity against EGFR kinases ([4]; in vitro assessment): lacks activity | Effect on serum immunoglobulin levels [6]: no obvious effect | Doses at which maximal efficacy was observed [7]: ≥ 0.5 mg/kg | Brain penetration [8]: < 5 % of plasma concentration | Effect on peripheral blood B‐cell populations [9]: no obvious effect

SMILES: C=CC(=O)N1CCC[C@@H](n2nc(-c3ccc(Oc4ccccc4)cc3)c3c(N)ncnc32)C1 [ibrutinib, reference compound]
Inhibition of the EGFR family of kinases [4]: potent irreversible inhibitor
